# Measured values pooled from the literature.
# FGFR3: Fibroblast growth factor receptor 3 (FGFR3, Homo sapiens, UniProt P22607)
# HSD11B2: 11-beta-hydroxysteroid dehydrogenase type 2 (HSD11B2, Homo sapiens, UniProt P80365)
# CDK4: Cyclin-dependent kinase 4 (CDK4, Homo sapiens, UniProt P11802)
Compound,target,assay,setting,endpoint,value
Clc1cccc(-c2c[nH]c3nccc(N4CCOCC4)c23)c1,"Serine/threonine-protein kinase 3 (STK3, Homo sapiens, UniProt Q13188)","thermal stability, DSF",20 µM,ΔTm,> 8 °C
Cc1nn(C)cc1-c1nc2c(N3CCN(Cc4ccc(Cl)cc4)CC3)c(Cl)cnc2[nH]1,FGFR3,"binding, competition with immobilised ligand",1 µM,remaining binding,70%
CCCCCCC(C)(C)c1cc(O)c2c(c1)OC(C)(C)C1CCC(=O)CC21 (stereo not shown),HSD11B2,"enzyme activity, inhibitor","20 µM, lysate",inhibition,< 40%
CCOC(=O)[C@H]1Cc2c(cc([N+](=O)[O-])cc2[N+](=O)[O-])[C@H](O)[C@]12C(=O)Nc1cc(Br)ccc12,CDK4,"cell-free assay, inhibitor, TR-FRET",1 µM,inhibition,32.9%
C[C@]12CC[C@H]3[C@@H](CCC4=CC(=O)CC[C@@H]43)[C@@H]1CC[C@@H]2O,HSD11B2,"enzyme activity, inhibitor","20 µM, lysate",inhibition,< 40%
C#Cc1n[nH]c2c(-c3cn([C@@H](C)c4ccccn4)c(=O)[nH]c3=O)cc(F)cc12,FGFR3,"enzyme activity, inhibitor",0.1 µM,inhibition,2.9%
CCOC(=O)[C@H]1Cc2c(cc([N+](=O)[O-])cc2[N+](=O)[O-])[C@H](O)[C@]12C(=O)Nc1ccc(Br)cc12,CDK4,"cell-free assay, inhibitor, TR-FRET",1 µM,inhibition,34.1%
CN1CC[C@@]2(C)c3cc(OC(=O)Nc4ccccc4)ccc3N(C)[C@@H]12,"Muscarinic acetylcholine receptor M2 (CHRM2, Homo sapiens, UniProt P08172)","ligand displacement, radioligand",10 µM,inhibition,7.6%
COc1ncccc1-c1cnn2ccc(N3CCN(C(=O)OC(C)C)CC3)nc12,"Serine/threonine-protein kinase DCLK1 (DCLK1, Homo sapiens, UniProt O15075)","binding, competition with immobilised ligand",1 µM,remaining binding,99%
Nc1ncc(-c2nc(N3CCOCC3)nc(N3CCOCC3)n2)c(C(F)F)n1,"Ribosomal protein S6 kinase alpha-1, N-terminal kinase domain (RPS6KA1, Homo sapiens, UniProt Q15418)","binding, competition with immobilised ligand",10 µM,remaining binding,75%
